Reference: ChEMBL document CHEMBL3797200, “Mohangic Acids A-E, p-Aminoacetophenonic Acids from a Marine-Mudflat-Derived Streptomyces sp” (J Nat Prod, 2016)
Activity calls are given as the source filed them. No cut-off for these calls is given here.

Experiments:
A549 = experiment: Cytotoxicity against human A549 cells after 72 hrs by SRB assay; format: functional, cell-based; conditions: A549, 72 h
Mus musculus [1] = species on record: Mus musculus; experiment: Induction of Quinone reductase activity in mouse Hepa1c1c7 cells at 5 uM after 24 hrs by MTT assay relative to control; format: cell-based
Summary of the method: (§1)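 Hepa-1c1c7 murine hepatoma cells plated at 20 000 cells/mL, grown 24 h (37 °C, 5% CO2), then compound-treated 24 h; vehicle 0.1% DMSO, β-naphthoflavone 2 μM positive control. Lysis in Tris/NaCl/MgCl2/0.5% NP-40, then FAD, G6P/G6PDH, NADP, MTT, menadione mix, 10 min; MTT reduction at 610 nm, crystal violet protein on parallel plates; SA = (MTTabs/CVabs)×3345, nmol/min/mg; mean ± SD of four determinations.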

Mus musculus [2] = species on record: Mus musculus; experiment: Induction of Quinone reductase activity in mouse Hepa1c1c7 cells at 10 uM after 24 hrs by MTT assay relative to control; format: cell-based; summary of the method: as §1
Mus musculus [3] = species on record: Mus musculus; experiment: Induction of Quinone reductase activity in mouse Hepa1c1c7 cells at 30 uM after 24 hrs by MTT assay relative to control; format: cell-based; summary of the method: as §1
[4] = Cytotoxicity against mouse Hepa1c1c7 cells; format: cell-based
Mus musculus [5] = species on record: Mus musculus; experiment: Induction of Quinone reductase activity in mouse Hepa1c1c7 cells at 2 uM after 24 hrs by MTT assay relative to control; format: cell-based; summary of the method: as §1
Mus musculus [6] = species on record: Mus musculus; experiment: Induction of Quinone reductase activity in mouse Hepa1c1c7 cells after 24 hrs by MTT assay; format: cell-based; summary of the method: as §1
Mus musculus [7] = species on record: Mus musculus; experiment: Induction of Quinone reductase activity in mouse Hepa1c1c7 cells at 20 uM after 24 hrs by MTT assay relative to control; format: cell-based; summary of the method: as §1
Aspergillus fumigatus = experiment: Antifungal activity against Aspergillus fumigatus; format: functional
Candida albicans = experiment: Antifungal activity against Candida albicans; format: functional
Escherichia coli = experiment: Antibacterial activity against Escherichia coli; format: functional
Proteus hauseri = experiment: Antibacterial activity against Proteus hauseri; format: functional
Salmonella enterica = experiment: Antibacterial activity against Salmonella enterica; format: functional
Kocuria rhizophila = experiment: Antibacterial activity against Kocuria rhizophila; format: functional
Bacillus subtilis = experiment: Antibacterial activity against Bacillus subtilis; format: functional
Staphylococcus aureus = experiment: Antibacterial activity against Staphylococcus aureus; format: functional
[8] = Cytotoxicity against human SKHEP1 cells after 72 hrs by SRB assay; format: functional, cell-based; conditions: SK-HEP1, 72 h
MDA-MB-231 = experiment: Cytotoxicity against human MDA-MB-231 cells after 72 hrs by SRB assay; format: functional, cell-based; conditions: MDA-MB-231, 72 h
K562 = experiment: Cytotoxicity against human K562 cells after 72 hrs by SRB assay; format: functional, cell-based; conditions: K562, 72 h
[9] = Cytotoxicity against human SNU638 cells after 72 hrs by SRB assay; format: functional, cell-based; conditions: SNU-638, 72 h
[10] = Cytotoxicity against human HCT116 cells after 72 hrs by SRB assay; format: functional, cell-based; conditions: HCT-116, 72 h

SMILES | MIC (Aspergillus fumigatus) [µM] | MIC (Candida albicans) [µM] | MIC (Escherichia coli) [µM] | MIC (Proteus hauseri) [µM] | MIC (Salmonella enterica) [µM] | MIC (Kocuria rhizophila) [µM] | MIC (Bacillus subtilis) [µM] | MIC (Staphylococcus aureus) [µM] | IC50 (A549) [µM] | IC50 [8] [µM] | IC50 (MDA-MB-231) [µM] | IC50 (K562) [µM] | IC50 [9] [µM] | IC50 [10] [µM] | Activity (Mus musculus [7]) | other results
CC(=O)Nc1ccc([C@H](O)C[C@@H](O)[C@H](C)C[C@@H](C)[C@H](O)[C@H](C)/C=C/C=C/C=C/[C@H](O)CC(=O)O)cc1 | > 128 | > 128 | > 128 | > 128 | > 128 | > 128 | > 128 | > 128 | > 10 | > 10 | > 10 | > 10 | > 10 | > 10 | inactive | 
C[C@H](/C=C/C=C/C=C/[C@H](O)CC(=O)O)[C@@H](O)[C@H](C)C[C@@H](C)[C@H](O)CC(=O)c1ccc(N)cc1 | > 128 | > 128 | > 128 | > 128 | > 128 | > 128 | > 128 | > 128 | > 10 | > 10 | > 10 | > 10 | > 10 | > 10 | inactive | 

Continued, in another order:

MIC (Aspergillus fumigatus) [µM] | MIC (Candida albicans) [µM] | MIC (Escherichia coli) [µM] | MIC (Proteus hauseri) [µM] | MIC (Salmonella enterica) [µM] | MIC (Kocuria rhizophila) [µM] | MIC (Bacillus subtilis) [µM] | MIC (Staphylococcus aureus) [µM] | SMILES | IC50 (A549) [µM] | IC50 [8] [µM] | IC50 (MDA-MB-231) [µM] | IC50 (K562) [µM] | IC50 [9] [µM] | IC50 [10] [µM] | Activity (Mus musculus [7]) | other results
> 128 | > 128 | > 128 | > 128 | > 128 | > 128 | > 128 | > 128 | C[C@H](/C=C/C=C/C=C/[C@H](O)CC(=O)O)[C@@H](O)[C@H](C)C[C@@H](C)[C@H](O)CC(=O)c1ccc(N[C@@H]2O[C@H](CO)[C@@H](O)[C@H](O)[C@H]2O)cc1 | > 10 | > 10 | > 10 | > 10 | > 10 | > 10 |  | fold change (FC) (Mus musculus [1]): 1.5; fold change (FC) (Mus musculus [2]): 1.8; fold change (FC) (Mus musculus [3]): 2.2; Activity [4]: Non-toxic; fold change (FC) (Mus musculus [5]): 1.3; Activity (Mus musculus [6]): Dose-dependent effect; fold change (FC) (Mus musculus [7]): 2.1
> 128 | > 128 | > 128 | > 128 | > 128 | > 128 | > 128 | > 128 | CC(=O)Nc1ccc(C(=O)C[C@@H](O)[C@H](C)C[C@@H](C)[C@H](O)[C@H](C)/C=C/C=C/C=C/[C@H](O)CC(=O)O)cc1 | > 10 | > 10 | > 10 | > 10 | > 10 | > 10 | inactive | 
> 128 | > 128 | > 128 | > 128 | > 128 | > 128 | > 128 | > 128 | CNc1ccc(C(=O)C[C@@H](O)[C@H](C)C[C@@H](C)[C@H](O)[C@H](C)/C=C/C=C/C=C/[C@H](O)CC(=O)O)cc1 | > 10 | > 10 | > 10 | > 10 | > 10 | > 10 | inactive | 
